Measured values from different studies.
ABL1 H396P: Tyrosine-protein kinase ABL1 (ABL1, Homo sapiens, UniProt P00519, H396P)
ABL1: Tyrosine-protein kinase ABL1 (ABL1, Homo sapiens, UniProt P00519)
ABL1 phosphorylated: Tyrosine-protein kinase ABL1, phosphorylated (ABL1, Homo sapiens, UniProt P00519)
ABL1 Q252H phosphorylated: Tyrosine-protein kinase ABL1, phosphorylated (ABL1, Homo sapiens, UniProt P00519, Q252H)
ABL1 T315I: Tyrosine-protein kinase ABL1 (ABL1, Homo sapiens, UniProt P00519, T315I)
ABL1 M351T: Tyrosine-protein kinase ABL1 (ABL1, Homo sapiens, UniProt P00519, M351T)

SMILES | target | effect on | mode | method | tested at | quantity | result
CNC(=O)c1cc2c(Oc3ccc(NC(=O)C4(C(=O)Nc5ccc(F)cc5)CC4)cc3)ccnc2cc1OC | ABL1 H396P | enzyme activity | inhibitor | radiometric | 1 µM | inhibition | 75%
Cc1ccc(NC(=O)c2ccc(C)c(C(F)(F)F)c2)cc1C#Cc1nn(C2CCC(O)CC2)c2ncnc(N)c12 (stereo not shown) | ABL1 | cell-free assay | – | – | 10 µM | remaining signal | -3%
Nc1ncnc2occ(-c3ccc(NC(=O)Nc4cc(C(F)(F)F)ccc4F)cc3)c12 | ABL1 phosphorylated | cell-free assay | inhibitor | – | 20 µM | remaining signal | 0.1%
C[C@H](c1ccnc(Nc2nc3ccc(-c4cc(N(C)C)ncn4)cc3[nH]2)c1)N1CCN(C(=O)CC(F)(F)F)CC1 | ABL1 Q252H phosphorylated | cell-free assay | – | competition with immobilised ligand | 0.1 µM | remaining binding | 84%
Cc1ccc(NC(=O)c2ccc(CN3CCN(C)CC3)cc2)cc1Nc1nc(-c2cccnc2)cs1 | ABL1 | cell-free assay | – | – | 0.5 µM | remaining signal | 49.8%
O=C(NC[C@@H]1[C@H]2CN(C(=O)OCc3cc(C(F)(F)F)cc(C(F)(F)F)c3)C[C@@H]12)c1ccc2[nH]nnc2c1 | Tyrosine-protein kinase ABL1, non-phosphorylated (ABL1, Homo sapiens, UniProt P00519, F317L) | cell-free assay | – | competition with immobilised ligand | 1 µM | remaining binding | 91%
c1nc2c(Nc3ccc4c(c3)OCCO4)nc(Nc3ccc4c(c3)OCCO4)nc2[nH]1 | ABL1 phosphorylated | binding | – | competition with immobilised ligand | 10 µM | binding vs control | 1.2%
CCOC(=O)c1c(C)[nH]c(/C=C2\C(=O)Nc3ccccc32)c1C | ABL1 | cell-free assay | – | – | 0.5 µM | remaining signal | 95.4%
COCCOc1nc(-c2ccc(Cl)nc2)nc2c1CN(C(=O)c1ncn3ccccc13)CC2 | Tyrosine-protein kinase ABL1, phosphorylated (ABL1, Homo sapiens, UniProt P00519, H396P) | cell-free assay | – | competition with immobilised ligand | 0.1 µM | remaining binding | 100%
COc1cc2ncnc(Nc3ccc(Oc4ccccc4)cc3C)c2cc1OC | Tyrosine-protein kinase ABL1 (ABL1, Homo sapiens, UniProt P00519, E255K) | enzyme activity | inhibitor | – | 1 µM | inhibition | 5%
Cn1nc(C(=O)NCc2ccc(C(=O)O)cc2)cc1-c1ccc2[nH]ccc2c1 | Tyrosine-protein kinase ABL1, non-phosphorylated (ABL1, Homo sapiens, UniProt P00519) | cell-free assay | – | competition with immobilised ligand | 0.1 µM | remaining binding | 65%
COc1cc2ncnc(Nc3ccc(Oc4ccccc4)c(C)c3C)c2cc1OC | ABL1 T315I | enzyme activity | inhibitor | – | 1 µM | inhibition | 8%
CCCOc1ccc([C@H]2[C@H](C(=O)O)[C@@H](c3ccc4c(c3)OCO4)CN2CC(=O)Nc2c(CC)cccc2CC)cc1 | ABL1 Q252H phosphorylated | cell-free assay | – | competition with immobilised ligand | 1 µM | remaining binding | 86%
CNc1cccc2cc(C(=O)Nc3ccc(C(=O)O)cc3)c(=O)[nH]c12 | ABL1 T315I | enzyme activity | inhibitor | – | 10 µM | inhibition | 1.3%
Cc1ccc(C(=O)NCc2ccsc2)cc1C#Cc1cn(C(C)C)c2ncnc(N)c12 | ABL1 | enzyme activity | inhibitor | – | 1 µM | activity vs control | 1%
Cc1cc(NC(=O)c2cccc3cc(-c4cccc5[nH]nc(N)c45)ccc23)ccc1F | ABL1 M351T | enzyme activity | inhibitor | – | 0.1 µM | activity vs control | 89%
CC(C)(O)c1cncc(-c2nc3ccc(F)cc3n2C2CC2)c1 | ABL1 Q252H phosphorylated | cell-free assay | – | competition with immobilised ligand | 1 µM | remaining binding | 100%
Cc1cnc(NC2CCOCC2)nc1-n1cnc(C(=O)NC(CN)c2cc(F)cc(Cl)c2)c1 (stereo not shown) | ABL1 H396P | enzyme activity | inhibitor | radiometric | 1 µM | remaining activity | 108%
O=C1NC(=O)c2cc(Nc3ccc(F)cc3)c(Nc3ccc(F)cc3)cc21 | ABL1 | cell-free assay | – | – | 0.5 µM | remaining signal | 95.7%
CC(=O)c1c(NS(C)(=O)=O)c2cc(-c3ccc(Cl)cc3)c(-c3ccc(Cl)cc3Cl)nc2n(C)c1=O | ABL1 Q252H phosphorylated | cell-free assay | – | competition with immobilised ligand | 1 µM | remaining binding | 76%
COc1cc(-c2cc(-c3ccc(N4CCNCC4)cc3)cnc2N)cc(OC)c1OC | ABL1 M351T | enzyme activity | inhibitor | – | 0.1 µM | inhibition | 86%
C[S+]([O-])c1ccc(-c2nc(-c3ccncc3)c(-c3ccc(F)cc3)[nH]2)cc1 (stereo not shown) | ABL1 | cell-free assay | – | – | 0.5 µM | remaining signal | 97%
CCCOc1ccc(OC)c(F)c1C(=O)c1ccc(C(=O)N[C@@H]2CNC[C@H]2NC(=O)c2ccc3[nH]ncc3c2)cc1 | ABL1 H396P | enzyme activity | inhibitor | – | 10 µM | remaining activity | 107%
COc1ccc2c(c1)O[C@@H](c1ccc(OC)c(OC)c1)C[C@H]2NC(=O)C1(c2ccc3c(c2)OC(F)(F)O3)CC1 | Tyrosine-protein kinase ABL1, non-phosphorylated (ABL1, Homo sapiens, UniProt P00519, Q252H) | cell-free assay | – | competition with immobilised ligand | 1 µM | remaining binding | 90%
O=C1Nc2ccc(Cl)cc2C1=Cc1cc(Cl)c(O)c(Cl)c1 | ABL1 | cell-free assay | – | – | 0.5 µM | remaining signal | 84%
